Measurements pooled from the literature.
Lines come from different studies, so protocols differ.
Sample: plasma

| SMILES | test system | setting | Tmax |
| --- | --- | --- | --- |
| O=C(COc1ccc(Cl)cc1)NC12CC(c3nnc([C@H]4C[C@@H](OC(F)(F)F)C4)o3)(C1)C2 | human | oral, 45 mg, single dose, fasted, healthy volunteers | 8.02 h |
| COc1ccc(F)cc1C(=O)NCc1ccc(-c2nn([C@@H](C)C(F)(F)F)c(N)c2C(N)=O)cc1 | male human | oral, 200 mg, single dose | 5 h |
| Cc1cn([C@H]2C[C@H](N=[N+]=[N-])[C@@H](CO)O2)c(=O)[nH]c1=O | human | oral, 600 mg, single dose, healthy volunteers | 0.62 h |
| COc1ccc2c(c1)CN(C(=O)CCN1CCC(Cc3ccccc3)CC1)CC[S@@+]2[O-] | male human | intravenous, 0.05 mg/kg, healthy volunteers | 0 h |
| CC(C)n1cc(C#N)c2cc(-n3cc(C(=O)O)cn3)ccc21 | human | oral, 200 mg, single dose, fasted, healthy volunteers | 4.01 h |
| C[C@@H](Oc1ccc(S(C)(=O)=O)cc1C(=O)N1C[C@@H]2C[C@]2(c2cc(C(F)(F)F)on2)C1)C(F)(F)F | human | oral, 10 mg, single dose, fed | 2.5 h |
| OC[C@H]1O[C@@H](c2cc(Cc3ccc(C4CC4)cc3)c(Cl)c3c2CCO3)[C@H](O)[C@@H](O)[C@@H]1O | human | oral, 0.3 mg, single dose, fasted, healthy volunteers | 1.25 h |
| N#Cc1cccc(-c2ccc3ncc(-c4cc(F)cc(F)c4)c(N4CCC(N)CC4)c3c2)c1O | male human | oral, 20 mg, single dose | 1.5 h |
| CC(=O)N(C)[C@H]1CCN(C(=O)c2cnc3c(c2)C[C@](C)(c2ccc(F)cc2)N3)C1 | male human | oral, 30 mg, multiple doses, once daily, steady state | 0.75 h |
